Data published in ChEMBL document CHEMBL4017526, “Nanomolar Inhibitors of Glycogen Phosphorylase Based on β-d-Glucosaminyl Heterocycles: A Combined Synthetic, Enzyme Kinetic, and Protein Crystallography Study” (J Med Chem, 2017).
Calls of active or inactive are those of the source. The calls are words filed in the database; no cut-off is given here.

Experiments:
[1] = molecular target: T1, Glycogen phosphorylase, muscle form (Oryctolagus cuniculus, UniProt P00489); assay: Competitive inhibition of rabbit muscle glycogen phosphorylase-b in presence of varying levels of glucose-1-phosphate and constant concentration of glycogen and AMP preincubated for 15 mins with AMP and glycogen followed by glucose-1-phosphate addition by Lineweaver-Burk plot method
T1 sequence (P00489 whole entry): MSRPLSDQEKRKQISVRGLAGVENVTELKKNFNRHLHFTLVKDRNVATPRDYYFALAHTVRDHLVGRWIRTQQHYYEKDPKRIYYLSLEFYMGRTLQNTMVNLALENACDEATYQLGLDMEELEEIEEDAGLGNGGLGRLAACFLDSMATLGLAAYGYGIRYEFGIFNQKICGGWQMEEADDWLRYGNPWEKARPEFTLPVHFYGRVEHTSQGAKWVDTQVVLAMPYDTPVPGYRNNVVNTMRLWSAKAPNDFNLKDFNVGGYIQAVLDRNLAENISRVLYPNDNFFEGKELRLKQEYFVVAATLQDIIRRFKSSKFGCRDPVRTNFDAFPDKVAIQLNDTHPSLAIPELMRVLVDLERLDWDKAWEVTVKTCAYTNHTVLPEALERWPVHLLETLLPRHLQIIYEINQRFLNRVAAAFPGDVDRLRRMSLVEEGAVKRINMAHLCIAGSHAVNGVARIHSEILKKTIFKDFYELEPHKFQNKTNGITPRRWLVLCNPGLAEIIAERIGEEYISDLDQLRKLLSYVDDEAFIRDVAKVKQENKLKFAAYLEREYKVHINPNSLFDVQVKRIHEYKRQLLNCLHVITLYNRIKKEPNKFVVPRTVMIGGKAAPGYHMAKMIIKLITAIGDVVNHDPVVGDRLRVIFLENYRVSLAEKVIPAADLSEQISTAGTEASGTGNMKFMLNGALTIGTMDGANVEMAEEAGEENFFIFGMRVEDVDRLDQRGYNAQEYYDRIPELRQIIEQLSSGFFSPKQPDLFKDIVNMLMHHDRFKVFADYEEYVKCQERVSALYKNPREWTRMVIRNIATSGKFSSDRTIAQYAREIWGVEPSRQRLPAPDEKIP
How it was run: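 Rabbit skeletal muscle GPb, 3 μg/mL, at 30 °C in the glycogen-synthesis direction. Buffer: 30 mM imidazole/HCl pH 6.8, 60 mM KCl, 0.6 mM EDTA, 0.6 mM DTT, 0.2% glycogen, 1 mM AMP. Glc-1-P at 2, 3, 4, 6 or 10 mM, added after 15 min enzyme–glycogen preincubation. Pi read at 850 nm by molybdate method from 1–4 min samples. Ki from 1/v vs [inhibitor]; three independent experiments, mean ± SD.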

[2] = molecular target: T1, Glycogen phosphorylase, muscle form; assay: Competitive inhibition of rabbit muscle glycogen phosphorylase-a in presence of varying levels of glucose-1-phosphate and constant concentration of glycogen and AMP preincubated for 15 mins with AMP and glycogen followed by glucose-1-phosphate addition by Lineweaver-Burk plot method
How it was run: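 Rabbit muscle GPa at 3 μg/mL, 30 °C, synthesis direction. Medium: 30 mM imidazole/HCl pH 6.8, 60 mM KCl, 0.6 mM EDTA, 0.6 mM DTT, 0.2% glycogen. Enzyme–glycogen preincubated 15 min before Glc-1-P start. Samples at 1, 2, 3, 4 min quenched in SDS; phosphate measured at 850 nm. Ki derived from 1/v vs inhibitor concentration; three independent runs, mean ± SD.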

[3] = molecular target: T2, Glycogen phosphorylase, liver form (Homo sapiens, UniProt P06737); assay: Competitive inhibition of 6xHis-tagged human liver glycogen phosphorylase-a expressed in Escherichia coli BL21 Gold (DE3) assessed as release of inorganic phosphate using varying levels of glucose-1-phosphate and constant concentration of AMP and glycogen preincubated for 15 mins with AMP and glycogen followed by glucose-1-phosphate addition by Lineweaver-Burk plot method
T2 sequence (P06737 whole entry): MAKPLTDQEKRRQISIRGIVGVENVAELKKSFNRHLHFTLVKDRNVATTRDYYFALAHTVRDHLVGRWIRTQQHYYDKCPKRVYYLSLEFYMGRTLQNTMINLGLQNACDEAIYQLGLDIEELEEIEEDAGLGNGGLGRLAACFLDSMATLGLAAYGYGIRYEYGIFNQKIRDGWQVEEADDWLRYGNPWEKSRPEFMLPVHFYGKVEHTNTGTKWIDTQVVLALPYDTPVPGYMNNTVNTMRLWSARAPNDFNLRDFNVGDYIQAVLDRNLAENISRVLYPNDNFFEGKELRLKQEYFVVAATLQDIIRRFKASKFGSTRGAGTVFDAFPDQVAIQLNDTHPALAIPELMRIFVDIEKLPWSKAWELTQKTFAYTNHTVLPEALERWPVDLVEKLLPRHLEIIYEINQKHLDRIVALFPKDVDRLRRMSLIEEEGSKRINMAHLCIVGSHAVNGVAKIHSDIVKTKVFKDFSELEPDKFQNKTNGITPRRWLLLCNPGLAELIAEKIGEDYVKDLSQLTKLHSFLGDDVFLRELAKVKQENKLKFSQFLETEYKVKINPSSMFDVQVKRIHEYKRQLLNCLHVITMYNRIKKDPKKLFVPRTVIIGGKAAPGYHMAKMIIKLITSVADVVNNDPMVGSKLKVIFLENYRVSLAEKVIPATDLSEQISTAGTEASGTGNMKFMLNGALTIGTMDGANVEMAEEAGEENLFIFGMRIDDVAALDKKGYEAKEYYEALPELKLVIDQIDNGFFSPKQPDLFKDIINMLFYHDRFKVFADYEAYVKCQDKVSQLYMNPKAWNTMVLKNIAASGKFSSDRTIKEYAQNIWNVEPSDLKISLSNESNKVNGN

[4] = molecular target: T1, Glycogen phosphorylase, muscle form; assay: Inhibition of rabbit muscle glycogen phosphorylase
[5] = molecular target: T3, Glycogen phosphorylase, muscle form (Oryctolagus cuniculus) (UniProt P00489); assay: Competitive inhibition of rabbit muscle glycogen phosphorylase-b at 625 uM in presence of varying levels of glucose-1-phosphate and constant concentration of glycogen and AMP preincubated for 15 mins with AMP and glycogen followed by glucose-1-phosphate addition by Lineweaver-Burk plot method
T3 sequence (whole entry): T1 sequence (P00489 whole entry)

[6] = molecular target: T1, Glycogen phosphorylase, muscle form
[7] = molecular target: T2, Glycogen phosphorylase, liver form; assay: Competitive inhibition of human liver glycogen phosphorylase-a assessed as release of inorganic phosphate using varying levels of glucose-1-phosphate and constant concentration of AMP and glycogen preincubated for 15 mins with AMP and glycogen followed by glucose-1-phosphate addition

SMILES | Ki [1] [µM] | Ki [2] [µM] | Ki [3] [µM] | other results
N[C@@H]1[C@@H](O)[C@H](O)[C@@H](CO)O[C@H]1c1nc(-c2ccccc2)n[nH]1 | 35.2 | 30.2 | 30.8 | –
O[C@@H]1[C@@H](O)[C@H](c2nc(-c3ccc4ccccc4c3)c[nH]2)OC[C@H]1O | – | – | – | Ki [4]: 100 µM
N[C@@H]1[C@@H](O)[C@H](O)[C@@H](CO)O[C@H]1n1cc(-c2ccccc2)nn1 | – | – | – | inhibition [5]: inactive
O[C@@H]1[C@@H](O)[C@H](c2nc(-c3ccccc3)c[nH]2)OC[C@H]1O | – | – | – | Ki [4]: 800 µM
N[C@@H]1[C@@H](O)[C@H](O)[C@@H](CO)O[C@H]1c1nc(-c2ccccc2)c[nH]1 | 2.67 | 3.11 | 2.73 | –
N[C@@H]1[C@@H](O)[C@H](O)[C@@H](CO)O[C@H]1n1cc(-c2ccc3ccccc3c2)nn1 | 354 | – | – | –
O[C@@H]1[C@@H](O)[C@H](c2nc(-c3ccc4ccccc4c3)n[nH]2)OC[C@H]1O | – | – | – | Ki [4]: 491 µM
O=c1[nH]c(=O)n([C@@H]2O[C@H](CO)[C@@H](O)[C@@H](CO)[C@H]2O)cc1F | – | – | – | Ki [6]: 27.1 µM
O=c1[nH]c(=O)n([C@@H]2O[C@H](CO)[C@@H](O)[C@H](O)[C@H]2O)cc1F | – | – | – | Ki [6]: 5.5 to 7.9 µM
N[C@@H]1[C@@H](O)[C@H](O)[C@@H](CO)O[C@H]1c1nc(-c2ccc3ccccc3c2)n[nH]1 | 4.8 | 5.3 | 7.6 | –
OC[C@H]1O[C@@H](c2nnc(-c3ccccc3)[nH]2)[C@H](O)[C@@H](O)[C@@H]1O | – | – | – | Ki [7]: 1.35 µM

Continued, in another order:

Ki [1] [µM] | Ki [2] [µM] | Ki [3] [µM] | SMILES | other results
107 | – | – | N[C@@H]1[C@@H](O)[C@H](O)[C@@H](CO)O[C@H]1c1nc2ccccc2[nH]1 | –
0.191 | 0.125 | 0.143 | N[C@@H]1[C@@H](O)[C@H](O)[C@@H](CO)O[C@H]1c1nc(-c2ccc3ccccc3c2)c[nH]1 | –
